# PAFAH2 FP inh: PAFAH2 (human) inhibition; recombinant PAFAH2, FP-rhodamine activity probe, fluorescence polarization; inhibition, % at 3.39 µM; 340,000 compounds, 0.99% hits; AID 492956;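 active means inhibition above the mean over all tested compounds plus 3 SD, cut at about 30% in these data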;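 further: inhibitors block probe labeling of enzyme so polarization drops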
# PAFAH1B3 inh: inhibitors of human PAFAH1B3 | recombinant PAFAH1B3, FP-rhodamine probe, fluorescence polarization | AID 492972 | 340,000 compounds, 0.28% hits | inhibition, % at 3.39 µM;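 active means inhibition above the screen-wide average of all tested compounds plus 3 SD, cut at about 25% in these data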
# Target sequence (Q15102 whole entry, looked up): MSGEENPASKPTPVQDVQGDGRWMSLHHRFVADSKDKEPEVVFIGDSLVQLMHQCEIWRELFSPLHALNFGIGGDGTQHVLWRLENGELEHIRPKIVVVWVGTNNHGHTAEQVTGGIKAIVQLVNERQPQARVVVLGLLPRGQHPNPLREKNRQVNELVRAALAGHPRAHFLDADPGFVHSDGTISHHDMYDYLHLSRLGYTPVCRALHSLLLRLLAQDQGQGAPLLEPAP
# pPAFAH FP inh: pPAFAH (human) enzyme inhibition; 330,000 compounds, 1.5% hits; Q13093; inhibition, % at 3.39 µM; recombinant pPAFAH, FP-rhodamine probe fluorescence polarization;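 active means inhibition above the mean inhibition across the screen plus 3 SD, cut at about 25% in these data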;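 further: inhibitors block binding of the rhodamine activity-based probe so polarization drops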
# HTRA1 inhibitor: blocks human HTRA1 serine peptidase; Q92743; recombinant HTRA1, FP-rhodamine activity-based probe, fluorescence polarization; inhibition, % at 5.96 µM; 340,000 compounds, 0.5% hits; in the data active means inhibition above about 36%
# ABHD4 inh: inhibits mouse alpha/beta hydrolase domain 4 | Q8VD66 | purified mABHD4, FP-Rh probe fluorescence polarization | inhibition, % at 8.92 µM | 370,000 compounds, 0.54% hits | AID 720543;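 active means inhibition exceeding the mean over every tested compound plus 3 SD, cut at about 30% in these data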
#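 system = mouse ABHD4 enzyme, wild type | medium = HEPES pH 7.0, NaCl, Pluronic buffer | also added = FP-Rh probe | incubation = Enzyme–compound pre-incubation 45 min, then probe 60 min, both 25 °C | technique = fluorescence polarization, excitation 525 nm, emission 598 nm, BODIPY TMR filters | controls = S159A mutant high control, sample median low control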
# PAFAH1B2 FP inh: inhibitors of human PAFAH1B2 | P68402 | recombinant PAFAH1B2, FP-rhodamine activity probe, fluorescence polarization | inhibition, % at 3.39 µM | 340,000 compounds, 1.2% hits | AID 492953;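 active means inhibition above the mean of all tested compounds plus 3 SD, cut at about 24% in these data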
# Target sequence (P68402 whole entry, looked up): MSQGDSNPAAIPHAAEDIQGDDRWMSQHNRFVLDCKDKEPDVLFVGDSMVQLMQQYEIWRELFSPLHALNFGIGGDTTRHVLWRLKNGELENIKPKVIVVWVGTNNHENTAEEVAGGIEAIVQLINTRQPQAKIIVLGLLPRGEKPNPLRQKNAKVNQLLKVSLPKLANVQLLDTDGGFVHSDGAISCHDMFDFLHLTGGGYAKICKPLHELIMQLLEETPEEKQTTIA
# Hits are given with their value; - = inactive; . = no result given. An excerpt weighted towards active compounds, which were near 2.8% of everything screened.
SMILES,PAFAH2 FP inh,PAFAH1B3 inh,pPAFAH FP inh,HTRA1 inhibitor,ABHD4 inh,PAFAH1B2 FP inh
CC(C)c1cc(C(=O)N2CCCC(Nc3ccc(F)cc3)C2)n[nH]1 (configuration not stated),-,-,-,-,-,24
C=CCOC(=O)C(CO)NC(=O)CCCC(=O)O (configuration not stated),.,.,.,.,-,.
COc1cccc(CCNC(=O)CCc2nc(-c3ccccc3F)no2)c1,.,.,.,.,-,.
CC(C)C[C@@H]1COc2cc(N3CCSCC3)ccc2S(=O)(=O)N1C,.,.,.,.,-,.
CC(C)[C@H]1/C(=C/C2CC2)N2C(=O)C[C@H](c3cccc(C(F)(F)F)c3)N=C2N1Cc1ccc2c(c1)OCO2,.,.,.,.,-,.
O=C(Nc1ccc(-c2cnco2)cc1)c1ccc(Cl)cc1,.,.,29,.,-,.
Cc1ccc(C)n1C(CC(=O)O)c1ccc(C#N)cc1 (configuration not stated),.,.,25,.,-,.
COc1ccc(CN2C(=O)N3Cc4ccc(C)cc4C3CS2(=O)=O)cc1 (configuration not stated),.,.,.,.,-,.
CC(=O)c1ccc(N(C(=O)Cn2nnc3ccccc32)C(C(=O)NCc2ccccc2)c2ccccn2)cc1 (configuration not stated),-,-,-,-,-,-
COc1ccc(C(=O)N(CCc2ccccc2)Cc2ccccc2)cc1S(=O)(=O)N1CCOCC1,-,-,27,-,-,-
Nc1ccc(N)c(C(=O)O)c1,66,69,34,54,.,47
CC1(c2ccc(Cl)cc2)NC(=S)N2C1NC(=S)N2c1ccccc1 (configuration not stated),-,-,-,-,-,35
Cc1ccc(NS(=O)(=O)c2ccc3c(c2)CC(=O)N3)c(C)c1,-,-,33,-,-,-
NC(Cc1ccccc1)c1csc(Nc2ccc(C(F)(F)F)cn2)n1 (configuration not stated),.,.,.,.,-,.
Cc1cnc(C(=O)OCC(=O)Nc2ccc(C)c(S(=O)(=O)N(C)C)c2)cn1,-,-,-,-,-,-
O=c1oc2ccc(Cl)cc2nc1/C=C(\O)c1cccs1,-,-,-,-,32.0,-
Cc1ccc(CCNS(=O)(=O)c2ccc3c(c2)NC(=O)C(C)C(=O)N3)cc1 (configuration not stated),-,-,-,-,-,27
COC(=O)[C@]12C[C@H](CC(=O)NCCCCc3ccccc3)C(=O)N(Cc3cccc4ccccc34)C1=C[C@H](C(C)(C)C)O[C@@H]2C,.,.,.,.,-,.
Cc1ccsc1/C=N/N=C/c1sccc1C,-,-,-,-,-,-
CCOC(=O)C1CCN(C(=O)COC(=O)Cc2ccc(Cl)cc2)CC1,-,-,30,-,-,-
Cc1ccccc1NC(=O)CSc1nnc(C)c(=O)[nH]1,-,-,-,-,-,-
CCOC(=O)CC(c1ccc(N)cc1)n1c(C)ccc1C (configuration not stated),-,-,-,-,-,-
Oc1ccc2ccccc2c1CNc1ccccc1,-,-,.,-,-,-
COc1ccc(-c2noc(CSc3ccccc3)n2)cc1OC,-,-,-,-,-,24
COc1cccc(-c2nnc(SCC(=O)Nc3cccc4ccccc34)n2Cc2ccco2)c1,.,.,.,.,-,.
SMILES,PAFAH2 FP inh,PAFAH1B3 inh,pPAFAH FP inh,HTRA1 inhibitor,ABHD4 inh,PAFAH1B2 FP inh
O=C(CNCc1ccccc1[N+](=O)[O-])N1CCC2(CC1)OCCO2,.,.,.,.,-,.
COC(=O)C1CN(Cc2cn(Cc3ccc(Cl)cc3)nn2)CCS(=O)(=O)N1Cc1ccc(OC)cc1 (configuration not stated),.,.,.,.,-,.
CC(C)(C)c1ccc(S(=O)(=O)N2CCC(C(=O)N3CCN(C4CCCCC4)CC3)CC2)cc1,.,.,.,.,-,.
COc1cccc(-c2nnc(SCC(=O)OC(C)C)n2-c2ccc(Cl)cc2)c1,.,.,.,.,-,.
CCOC(=O)C1CCN(C(=O)C(C)(C)NC(=O)Nc2ccc(Cl)cc2Cl)CC1,.,.,.,.,-,.
COc1ccc(S[C@]2(C(=O)N(C)C)CC(=O)N(c3ccsc3)[C@@H]2c2ccc(OC)cc2)cc1,.,.,.,.,-,.
COC(=O)[C@]12C[C@H](CC(=O)NCc3ccc(C)o3)C(=O)N(Cc3ccc(Cl)cc3Cl)C1=C[C@H](C(C)(C)C)O[C@@H]2C,.,.,.,.,-,.
O=C(Cc1ccccc1F)Nc1nnc(-c2cccnc2)s1,.,.,.,.,-,.
O=C(CS(=O)(=O)c1ccccc1)Nc1ccccn1,-,-,-,-,-,-
COc1ccccc1C(=O)OCCCN=C1NS(=O)(=O)c2ccccc21,-,-,-,-,-,-
O=C(O)c1cc(OCc2ccccc2)cc(OCc2ccccc2)c1,-,-,-,-,-,29
Cc1cccc(N2C(=O)c3cccc4c(N)ccc(c34)C2=O)c1,-,-,-,-,-,-
Cc1ccc(OCCC(=O)OCC(=O)N2CCN(S(=O)(=O)c3ccc(Cl)cc3)CC2)cc1,-,-,-,-,-,28.0
CC(Oc1ccc2c(-c3ccccc3)cc(=O)oc2c1)C(=O)N[C@H](Cc1c[nH]c2ccccc12)C(=O)O (some centres not stated),-,-,-,-,-,76
Oc1ccc2ccccc2c1CNc1ccc2ccccc2c1,-,-,.,-,39.7,-
CCN(CC)C(=O)[C@H]1CC(CC(=O)NC/C=C(\C)CCC=C(C)C)C(=O)N2CCc3c([nH]c4ccccc34)[C@]12C (some centres not stated),-,-,28,-,-,-
COc1ccc(CNC(=O)Cc2c(C(=O)O)[nH]c3ccccc23)cc1,-,-,-,-,-,25
Cc1ccc(CNC(=O)O[C@H]2CC[C@@]34CCCN3C(=O)CCC[C@H]4C2)cc1,.,.,.,.,-,.
CCCCCCCCN1[C@@H](CC(=O)OCC)c2ccc(C(F)(F)F)cc2S1(=O)=O,-,-,-,-,-,-
COc1ccc(C(=O)N/N=C(\C)c2ccc3c(c2)C2C=CCC2C(c2ccccc2)N3)cc1 (configuration not stated),-,-,-,-,.,-
C[C@H]1[C@@H](OC(=O)Nc2ccc(Br)cc2)CC[C@@]23CCCN2C(=O)CCC[C@@H]13,.,.,.,.,-,.
Cc1nnc(SCc2ccccc2)[nH]c1=O,-,-,34.1,-,-,-
O=C1NNC(c2ccccc2)=N/C1=C\c1ccco1,-,-,26,-,-,-
CCOC(=O)COc1ccc(/C=C2/C(=O)NN(c3ccc(F)cc3)C2=O)cc1OC,-,-,-,-,-,-
Cc1ccc(S(=O)(=O)Oc2ccccc2/C=N/NC(=O)c2nn(C)cc2[N+](=O)[O-])cc1,-,-,-,-,-,-
SMILES,PAFAH2 FP inh,PAFAH1B3 inh,pPAFAH FP inh,HTRA1 inhibitor,ABHD4 inh,PAFAH1B2 FP inh
CC(=O)NC(=S)NNC(=O)C(c1ccccc1)c1ccccc1,-,-,-,-,-,-
Cc1ccc(-c2csc3ncnc(SCc4ccc(C(=O)O)cc4)c23)cc1,.,.,29,.,-,.
CCOc1cc(C2Nc3cccc4cccc(c34)N2)ccc1O,41,40,-,37,.,27
CN(C)c1ccc(NC(=O)CSc2nc3ccccc3c(=O)n2C2CCCCC2)cc1,-,-,34,-,-,-
O=C(O)C1=CC[C@@H](c2ccc(Cl)cc2)N(S(=O)(=O)c2ccc(Cl)cc2)[C@H]1c1ccc(Br)cc1,-,-,-,-,-,88
CCOC(=O)[C@@]12CCCC3=C1N(CCC3)C(=O)[C@H]2CC(=O)NCCCN1CCCC1=O,.,.,.,.,-,.

# From PubChem BioAssay
